OX1R antag-1: OX1R (HCRTR1) antagonists, primary screen, fluorescence, CHO/OX1R cells, Fluo-8 calcium, orexin A; Orexin/Hypocretin receptor type 1 (Homo sapiens), O43613; Fluo-8 calcium fluorescence; inhibition, % at 5 µM; 330,000 compounds, 0.43% hits;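 active = inhibition above its plate's threshold, mean inhibition of all tested compounds on the plate plus 3 SD, cut at about 37% in these data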
Target sequence (O43613 whole entry, looked up): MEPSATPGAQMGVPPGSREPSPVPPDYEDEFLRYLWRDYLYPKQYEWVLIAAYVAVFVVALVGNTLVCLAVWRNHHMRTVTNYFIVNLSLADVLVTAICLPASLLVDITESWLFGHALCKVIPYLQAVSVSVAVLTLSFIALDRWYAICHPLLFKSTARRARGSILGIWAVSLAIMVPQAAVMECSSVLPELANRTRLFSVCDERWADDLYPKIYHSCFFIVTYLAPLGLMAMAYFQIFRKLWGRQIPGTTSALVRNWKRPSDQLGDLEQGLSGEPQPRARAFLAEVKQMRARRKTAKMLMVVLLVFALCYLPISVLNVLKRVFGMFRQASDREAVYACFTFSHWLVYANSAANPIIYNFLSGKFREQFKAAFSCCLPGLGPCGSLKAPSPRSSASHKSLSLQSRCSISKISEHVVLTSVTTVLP
CHO parental Ca: ATP-evoked calcium signal inhibitors, parental CHO, primary screen, counter-screen for OX1R antagonist project, cell-based, fluorescence, Fluo-8 calcium dye; 330,000 compounds, 0.63% hits; inhibition, % at 5.6 µM; AID 463079, 2010; parental CHO-K1, ATP-induced calcium, Fluo-8 fluorescence;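 active = inhibition above that plate's mean sample inhibition plus 3 SD, cut at about 26% in these data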
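Material: Parental CHO cells | Reagent: ATP | Compound dosing: Single nominal dose of 5.6 µM per compound | Detection: Intracellular calcium via Fluo-8 no-wash fluorescent dye | Read-out: % inhibition of ATP-induced calcium mobilization | Benchmarks: Low control ATP plus DMSO, high control DMSO only | Replicates: Singlicate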
GPR7 antag: GPR7 receptor antagonists, primary screen, cell-based, fluorescence, single concentration; Neuropeptides B/W receptor type 1 (Homo sapiens), P48145; GPR7-expressing cells, fluorescence antagonist assay; inhibition, % at 4.4 µM; 290,000 compounds, 1.1% hits; in the data active = inhibition above about 16%, passing the limit was not always enough;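 also: cells stimulated with the agonist NPW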
GalR3 antagonist: GalR3 antagonists in HEK293 cells, primary screen, cell-based, fluorescence readout | 360,000 compounds, 0.44% hits | inhibition, % at 3 µM | HEK293 GalR3-CNG cAMP membrane potential fluorescence; galR3 body fused to GalR1 C-terminus;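 active = inhibition above the screen-wide average plus 3 SD, cut at about 13% in these data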;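 also: forskolin and galanin both at EC90 stimulate the cells; cAMP rise reported by CNG channel membrane potential dye signal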
OX1R antag-2: antagonists of human orexin 1 receptor (OX1R). Orexin/Hypocretin receptor type 1 (Homo sapiens), O43613. OX1R-expressing cells, FRET antagonist read-out. inhibition, % at 6.6 µM. 330,000 compounds, 1.8% hits; in the data active = inhibition mostly above about 38%, no sharp cut-off; inactive = mostly below about 40%
GPR7 antag cf: GPR7 receptor antagonists, confirmation, cell-based, fluorescence, single concentration. shares compounds with GPR7 antag. GPR7-expressing cells, calcium fluorescence antagonist mode. inhibition, % at 4.4 µM. 2,400 compounds, 52% hits. AID 1952, 2009; in the data active = inhibition above about 24%;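 also: stimulated with the GPR7 agonist NPW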
MCHR1 antag: MCHR1 antagonists in cells, counter-screen for GPR7 antagonist project, cell-based, fluorescence, human | MCHR1-expressing cells, fluorescence antagonist assay | shares compounds with GPR7 antag | 2,400 compounds, 62% hits | inhibition, % at 4.4 µM; in the data active = inhibition above about 22%
A number is an active result. Rows were chosen to be rich in hits. Some 3.1% of all compounds tested hit in one or more screens of this group.

`COc1ccccc1CCn1cnc(-c2ccccc2)c1CC(C)C` gave GalR3 antagonist inactive.
For CSc1ncccc1C(=O)Nc1cccc(S(=O)(=O)N2CCCCCC2)c1 the results were OX1R antag-1 inactive, CHO parental Ca inactive, GalR3 antagonist inactive and OX1R antag-2 inactive.
For O=C(COc1ccc([N+](=O)[O-])cc1)Nc1cccnc1 the results were OX1R antag-1 inactive, CHO parental Ca inactive, GPR7 antag inactive, GalR3 antagonist inactive and OX1R antag-2 inactive.
Screening CN(C)CCNC(=O)c1ccc(COc2ccc(Cl)cc2Cl)cc1 returned OX1R antag-1 inactive, CHO parental Ca inactive, GPR7 antag 30, GalR3 antagonist inactive, OX1R antag-2 inactive, GPR7 antag cf 40 and MCHR1 antag 52.
Screening OC(C#CCCN1CCCCC1)(c1ccccc1)c1ccccc1 returned OX1R antag-1 inactive, CHO parental Ca inactive, GPR7 antag 22, GalR3 antagonist inactive, OX1R antag-2 inactive, GPR7 antag cf inactive and MCHR1 antag inactive.
Nc1n[nH]c(N)c1N=Nc1cccc(C(F)(F)F)c1 was read as OX1R antag-1 inactive, CHO parental Ca inactive, GPR7 antag 41.0, GalR3 antagonist inactive, OX1R antag-2 inactive, GPR7 antag cf 38.4 and MCHR1 antag 35.9.
COC(=O)c1cc2c(c3c4cc(C)ccc4n(S(=O)(=O)c4ccc(OC)cc4)c13)C(=O)N(C)C2 was read as GalR3 antagonist inactive.
COCCSc1ccccc1C(=O)Nc1ccc(S(=O)(=O)N2CCOCC2)cc1 was read as GPR7 antag inactive and GalR3 antagonist inactive.
Screening CC(C)c1ccc(NC2CCCN(C(=O)CC3CCCC3)C2)cc1 (stereo unspecified) returned OX1R antag-1 inactive, CHO parental Ca inactive, GPR7 antag 35, GalR3 antagonist inactive, OX1R antag-2 inactive, GPR7 antag cf 30 and MCHR1 antag 27.
Cc1ccccc1N(CC(=O)NC1CCCCC1)C(=O)CCCC(=O)Nc1ccccn1 was read as OX1R antag-1 inactive, CHO parental Ca inactive, GPR7 antag 38.2, GalR3 antagonist inactive, OX1R antag-2 inactive, GPR7 antag cf 33.3 and MCHR1 antag inactive.
Screening O=S(=O)(c1ccc(F)cc1)N1CCCc2nc(-c3ccc(F)cc3)ccc21 returned GalR3 antagonist inactive.
For CSc1cccc(NC(=O)Cc2ccccc2[N+](=O)[O-])c1 the results were OX1R antag-1 inactive, CHO parental Ca inactive, GPR7 antag 27, GalR3 antagonist inactive, OX1R antag-2 inactive, GPR7 antag cf inactive and MCHR1 antag inactive.
`CC(=O)c1ccc(NC(=O)Nc2ccc(S(=O)(=O)N3CCCC3)cc2)cc1` gave GPR7 antag inactive and GalR3 antagonist inactive.
`c1ccc2c3c([nH]c2c1)C1(CCCCC1)NCC3` gave OX1R antag-1 inactive, CHO parental Ca inactive, GPR7 antag 11, GalR3 antagonist inactive, OX1R antag-2 inactive, GPR7 antag cf inactive and MCHR1 antag inactive.
Screening c1ccc(-c2ccc(CN3CCSCC3)cc2)cc1 returned OX1R antag-1 inactive, CHO parental Ca inactive, GPR7 antag 24.0, GalR3 antagonist inactive, OX1R antag-2 inactive, GPR7 antag cf inactive and MCHR1 antag inactive.
